Test results as given in publication PMC3483131 (The Journal of Cell Biology, 2012).

Legend:
[1] = system: GFP-actin in MDA-MB-231 cells; test: FRAP of GFP-actin in invasive pseudopods; format: cell-based; conditions: 2 µM LatA, invasive pseudopod, FRAP 90 s
[2] = system: mCherry-MT1-MMP in MDA-MB-231 cells; test: FRAP of mCherry-MT1-MMP at plasma membrane of cells in CIA; format: cell-based; conditions: invasive pseudopods in Matrigel (CIA); LatA at 2 µM
Procedure, shortened: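 mCherry-MT1-MMP expressed in MDA-MB-231 cells by nucleofection; cells kept at 37°C, 5% CO2. Photobleaching was done on the plasma membrane of invasive pseudopods in Matrigel and compared with other cell-surface regions, such as the membrane next to the nucleus. Fluorescence recovery gave MT1-MMP mobility.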

[3] = biological target: actin (F-actin) in invasive pseudopods of MDA-MB-231 cells (human (endogenous in MDA-MB-231)) (UniProt P60709); test: FRET or BRET
[4] = system: BM collagen IV / MDA-MB-231 cells; test: Native peritoneal basement membrane; format: cell-based, mouse (C57BL/6) BM; conditions: 3 d culture; GM6001 at 5 µM
Procedure, shortened: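 Native basement membrane was made by stripping mesothelial cells from C57BL/6 mouse mesentery (1 N ammonium hydroxide) and mounting it on 6.5-mm Transwells. 5 × 10^4 MDA-MB-231 cells were seeded on top in DME/10% FBS, with medium below, and cultured 3 d. Samples were fixed in 4% formaldehyde, then stained on both sides for collagen IV (antibody 1:200), phalloidin and DAPI, and imaged by confocal. Read-out was total remaining collagen IV fluorescence; ≥3 independent experiments in duplicate.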

MDA-MB-231 cells = conditions: CIA; ref Yu and Machesky, 2012; cited from earlier work

## C/C1=C/C(=O)O[C@@H]2C[C@@H](CC[C@H](C)/C=C\C=C\CC1)O[C@@](O)([C@@H]1CSC(=O)N1)C2 [Latrunculin A]
[1]
  GFP-actin exchange: GFP-actin exchanged much faster
[2]
  mobility of MT1-MMP in pseudopods: mCherry-MT1-MMP became more mobile

## MT1-MMP-GFP (from UniProt P50281 112-582) (natural protein)
[3]
  donor fluorescence lifetime with acceptor (FLIM-FRET): 2.25 ns
  shift in the donor fluorescence lifetime (FLIM-FRET): 150 ps

## CNC(=O)[C@H](Cc1c[nH]c2ccccc12)NC(=O)[C@@H](CC(=O)NO)CC(C)C [GM6001]
[4]
  degradation and remodeling of BM collagen IV: significantly blocked
MDA-MB-231 cells
  reduction of migration speed: 30–50%
